Results: ChEMBL document CHEMBL4321838, “Drug Design Targeting T-Cell Factor-Driven Epithelial-Mesenchymal Transition as a Therapeutic Strategy for Colorectal Cancer” (J Med Chem, 2019)
≈ marks a conversion by molar mass, not a printed value. One block for each molecule: values may come before it. Calls of active or inactive are those of the source.

Key:
[1] = target: T1, DNA topoisomerase 2-alpha (Homo sapiens, UniProt P11388); assay: Inhibition of human topoisomerase 2alpha mediated decatenation at 30 uM using kDNA as susbtrate preincubated for 20 mins followed by substrate and ATP addition and measured after 1 hr by ethidium bromide staining based gel electrophoresis method relative to control
How it was run: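 Human TOP2A (3 U) preincubated 20 min at 37 °C with compound at 30 μM in 1.2% DMSO. Reaction started with 2 mM ATP and 35 ng kDNA and run 1 h at 37 °C. Products resolved on 0.8% agarose in TBE with 0.2 μg/mL ethidium bromide; decatenated bands compared with vehicle.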

[2] = Drug metabolism in CD-1 mouse active microsomes assessed as CYP450-mediated oxidative phase 1 metabolite formation measured within 30 mins by LC-MS/MS analysis; assay type: ADME; settings: 0.5 h
[3] = Metabolic stability in CD-1 mouse inactive microsomes incubated for 1 hr by LC-MS/MS analysis; assay type: ADME, Microsome
[4] = target: T1, DNA topoisomerase 2-alpha; assay: Inhibition of human topoisomerase 2alpha mediated decatenation using kDNA as susbtrate preincubated for 20 mins followed by substrate and ATP addition and measured after 1 hr by ethidium bromide staining based gel electrophoresis method
How it was run: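 IC50 from decatenation gels: TOP2A at 4 U per reaction, compound as 2-fold serial dilutions from 58.6 nM to 30 μM, 20 min preincubation. Then 2 mM ATP plus 35 ng kDNA for 1 h at 37 °C. Gels were 0.8% agarose with ethidium bromide, with decatenated and catenated DNA marker lanes.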

[5] = Drug metabolism in CD-1 mouse active microsomes assessed as metabolite formation at rate of first-order kinetics by LC-MS/MS analysis; assay type: ADME, Microsome
SW-620 [6] = assay: Anticlonogenic activity against human SW620 cells assessed as loss of cancer stem cell stemness by measuring inhibition of colony formation at 10 uM incubated for 24 hrs followed by replating and measured after 7 days by clonogenic assay; assay type: functional, cell-based
SW-620 [7] = assay: Cytotoxicity against human SW620 organoids assessed as cell death with loss of membrane integrity after 72 hrs by CellTox Green assay; assay type: functional, cell-based; settings: SW-620, 72 h
How it was run: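 SW620 tumor organoids exposed 72 h to inhibitor over 0–40 μM together with CellTox Green Express (0.5X). Whole-well mean fluorescence imaged (ex 488, em 500–550 nm). Normalised to lysis buffer as 0% viability and 0.4% DMSO as 100% viability.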

[8] = target: T1, DNA topoisomerase 2-alpha; assay: Inhibition of topoisomerase 2alpha dependent TCF transcription in human SW620 organoids transduced with TOPflash luminescent reporter after 72 hrs by luciferase based TOPFlash reporter gene assay
How it was run: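 SW620 cells stably carrying pCDH-TOPflash-luc grown as organoids: 5,000 cells per U-bottom well in phenol red-free RPMI with 5% FBS and 2% Matrigel, 72 h. Inhibitor then applied 72 h. One-Glo luciferase and CellTiter-Glo 3D added 1:1. Luciferase signal normalised to viability, then to DMSO controls.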

SW-620 [9] = assay: Antiinvasive activity in human SW620 organoids transduced with NucLight-Red virus assessed as inhibition of cell invasion at 10 uM incubated for 72 hrs and measured after 72 hrs by matrigel based fluorescence analysis; assay type: functional
How it was run: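 NucLight-Red-labelled SW620 organoids treated 72 h at 10 μM in 0.1% DMSO, then dissociated. 5,000 live cells per well seeded in 50% Matrigel in the upper chamber of a migration plate, 0.5% FBS above and 20% FBS below. Invading cells tracked by bottom-side fluorescence over days, six replicates per condition.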

[10] = Clearance in CD-1 mouse at 50 mg/kg, ip by LC-MS/MS analysis; assay type: ADME, organism-based; settings: in vivo
How it was run: (§1)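 Female CD-1 mice, single IP injection at 50 mg/kg in 100% DMSO. Sampling from 0.25 to 24 h, three mice per time point (21 per compound). Heparinised blood was spun to plasma, mixed 1:1 with acidified acetonitrile (0.1% formic acid or 0.1% TFA depending on compound), centrifuged, then measured by LC-MS/MS.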

[11] = target: T1, DNA topoisomerase 2-alpha; assay: Inhibition of topoisomerase 2alpha in human SW620 organoids transfected with VimPro-GFP reporter assessed as reversion of epithelial-mesenchymal transition by measuring reduction in vimentin expression up to 40 uM after 72 hrs by Hoechst 33342 staining based GFP reporter gene assay
How it was run: (§2)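 SW620 cells stably carrying VimPro-GFP or EcadPro-mCherry (puromycin selected) grown as organoids and dosed 72 h. Stained with 16 μM Hoechst 33342 for 1 h and imaged as 15 z-layers, 26.5 μm apart. Nuclei segmented and GFP- or mCherry-positive cells counted above background thresholds. Percent positive cells normalised to DMSO.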

SW-620 [12] = assay: Induction of apoptosis in human SW620 organoids assessed as increase in cleaved caspase 3/7 level at 40 uM after 72 hrs by caspase-glo 3/7 luminescence assay relative to control; assay type: functional
How it was run: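 SW620 cells, 2,000 per well in 384-well ultra-low attachment plates with 2% Matrigel, grown 72 h into organoids, then dosed 72 h. Caspase-Glo 3/7 reagent added 1:1 and shaken 30 min; luminescence read. Staurosporine served as positive control and 0.4% DMSO as negative control.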

[13] = Half life in CD-1 mouse microsomes measured up to 1 hr by LC-MS analysis; assay type: ADME, Microsome
How it was run: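 Female CD-1 mouse liver microsomes (0.5 mg/mL), substrate 1 μg/mL and 1.5 mM NADPH in 0.1 M phosphate buffer pH 7.4 at 37 °C. Samples taken from 0 to 60 min and quenched with an equal volume of acetonitrile. Parent compound remaining measured by LC-MS/MS without internal standard.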

[14] = Half life of terminal disposition phase in CD-1 mouse at 50 mg/kg, ip by LC-MS/MS analysis; assay type: ADME, organism-based; settings: in vivo, read-out: t1/2lambda (converted); how it was run: as §1
SW-620 [15] = assay: Induction of early stage cell death in human SW620 organoids transfected with EcadPro-RFP reporter assessed as loss of RFP reporter activity at 40 uM at after 72 hrs by Hoechst 33342 staining based mCherryRFP reporter gene assay; settings: sw-620, 72 h
Mus musculus = assay: Apparent volume of drug distribution in CD-1 mouse at 50 mg/kg, ip by LC-MS/MS analysis; assay type: ADME, organism-based; settings: in vivo; how it was run: as §1
[16] = Cmax in CD-1 mouse at 50 mg/kg, ip by LC-MS/MS analysis; assay type: ADME, organism-based; set-up: dose 50 mg/kg, route intraperitoneal; settings: in vivo; how it was run: as §1
[17] = Tmax in CD-1 mouse at 50 mg/kg, ip by LC-MS/MS analysis; assay type: ADME, organism-based; settings: in vivo; how it was run: as §1
SW-620 [18] = assay: Cytotoxicity against human SW620 organoids assessed as growth inhibition at 10 uM after 72 hrs by brightfield imaging of organoid volume
[19] = target: T1, DNA topoisomerase 2-alpha; assay: Inhibition of topoisomerase 2alpha in human SW620 organoids transfected with EcadPro-RFP reporter assessed as reversion of epithelial-mesenchymal transition by measuring increase in E-cadherin expression up to 40 uM after 72 hrs by Hoechst 33342 staining based mCherryRFP reporter gene assay; how it was run: as §2
[20] = AUC(0 to t) in CD-1 mouse at 50 mg/kg, ip by LC-MS/MS analysis; assay type: ADME, organism-based; settings: in vivo; how it was run: as §1
[21] = Aqueous solubility of compound in PBS at 1 mg after 18 hrs by UV based analysis; assay type: physicochemical
How it was run: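 Undissolved material removed by centrifugation at 5,000g for 45 min. UV absorption compared with a fully saturated 1-propanol solution; solubility derived by linear regression.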

T1 sequence (P11388 whole entry): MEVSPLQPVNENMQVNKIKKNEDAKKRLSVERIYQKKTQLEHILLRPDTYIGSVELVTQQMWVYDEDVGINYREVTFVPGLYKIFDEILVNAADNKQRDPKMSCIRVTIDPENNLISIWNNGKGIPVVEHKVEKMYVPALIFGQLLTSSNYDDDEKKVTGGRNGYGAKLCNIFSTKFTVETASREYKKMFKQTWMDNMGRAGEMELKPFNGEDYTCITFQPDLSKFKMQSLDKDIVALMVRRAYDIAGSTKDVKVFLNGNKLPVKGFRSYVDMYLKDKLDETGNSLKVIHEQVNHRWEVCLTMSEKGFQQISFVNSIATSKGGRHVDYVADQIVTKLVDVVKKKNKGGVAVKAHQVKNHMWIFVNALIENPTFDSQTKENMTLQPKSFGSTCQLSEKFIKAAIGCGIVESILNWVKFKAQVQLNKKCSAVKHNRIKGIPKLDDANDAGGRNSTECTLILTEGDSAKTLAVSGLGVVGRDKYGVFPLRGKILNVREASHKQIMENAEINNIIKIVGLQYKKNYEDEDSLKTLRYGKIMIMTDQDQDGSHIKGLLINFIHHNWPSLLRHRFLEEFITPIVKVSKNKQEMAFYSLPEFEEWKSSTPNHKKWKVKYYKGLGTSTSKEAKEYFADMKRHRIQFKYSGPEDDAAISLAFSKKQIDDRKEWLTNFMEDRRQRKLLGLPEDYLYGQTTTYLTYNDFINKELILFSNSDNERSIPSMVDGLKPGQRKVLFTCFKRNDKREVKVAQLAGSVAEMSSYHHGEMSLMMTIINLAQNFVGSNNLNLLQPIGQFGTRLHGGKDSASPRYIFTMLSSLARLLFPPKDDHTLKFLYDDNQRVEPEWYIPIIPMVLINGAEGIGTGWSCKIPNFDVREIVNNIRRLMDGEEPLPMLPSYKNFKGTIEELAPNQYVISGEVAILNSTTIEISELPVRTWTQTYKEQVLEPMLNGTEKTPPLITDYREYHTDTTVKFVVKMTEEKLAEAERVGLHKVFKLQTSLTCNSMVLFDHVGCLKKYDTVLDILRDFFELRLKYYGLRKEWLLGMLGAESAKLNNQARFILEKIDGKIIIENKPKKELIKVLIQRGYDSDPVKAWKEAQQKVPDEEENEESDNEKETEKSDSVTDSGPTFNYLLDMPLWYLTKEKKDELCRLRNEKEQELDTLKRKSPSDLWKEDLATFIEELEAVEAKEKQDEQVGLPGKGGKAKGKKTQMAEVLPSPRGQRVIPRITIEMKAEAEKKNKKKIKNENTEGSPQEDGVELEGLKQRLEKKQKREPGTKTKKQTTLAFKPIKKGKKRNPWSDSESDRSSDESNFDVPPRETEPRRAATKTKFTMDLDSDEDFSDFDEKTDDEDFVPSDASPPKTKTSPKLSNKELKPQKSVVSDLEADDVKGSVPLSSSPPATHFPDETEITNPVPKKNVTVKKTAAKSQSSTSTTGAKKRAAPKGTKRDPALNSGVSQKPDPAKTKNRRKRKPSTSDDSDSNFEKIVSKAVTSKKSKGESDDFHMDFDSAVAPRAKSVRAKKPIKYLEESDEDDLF

Structure (SMILES): CC(=O)Nc1ccc2c(-c3cccc(C(F)(F)F)c3)ccnc2c1O
- Drug metabolism [2]: Metabolite_Notdetected
- Stability [3]: Stable
- IC50 [4]: 3400 nM
- Drug metabolism [5]: Metabolite_Detected
- inhibition [1]: 97%

Structure (SMILES): COc1c(NC(C)=O)cc(OC)c2c(-c3ccccc3NC(=O)c3ccccc3)ccnc12
- inhibition [1]: 0%

Structure (SMILES): CC(C)(C)C(=O)Nc1ccc2c(-c3ccccc3)ccnc2c1O
- inhibition (SW-620 [6]): Active
- IC50 [4]: 1300 nM
- EC50 (SW-620 [7]): > 30000 nM
- inhibition [1]: 97%
- IC50 [8]: 4700 nM
- inhibition (SW-620 [9]): Active

Structure (SMILES): CC(=O)Nc1ccc(-c2ccnc3c(O)c(NC(C)=O)ccc23)cc1
- Drug metabolism [2]: Metabolite_Notdetected
- Stability [3]: Stable
- inhibition (SW-620 [6]): Active
- IC50 [4]: 1900 nM
- EC50 (SW-620 [7]): > 30000 nM
- Drug metabolism [5]: Metabolite_Detected
- inhibition [1]: 97%
- IC50 [8]: 2000 nM
- inhibition (SW-620 [9]): Active

Structure (SMILES): CC(=O)Nc1ccc2c(-c3cc(C(F)(F)F)ccc3O)ccnc2c1O
- inhibition [1]: 100%

Structure (SMILES): CC(=O)Nc1ccc2c(-c3cncnc3)ccnc2c1O
- inhibition [1]: 0%

Structure (SMILES): COc1c(NC(C)=O)ccc2c(-c3cc(F)ccc3O)ccnc12
- inhibition [1]: 0%

Structure (SMILES): CC(=O)Nc1ccc2c(-c3ccc(C(F)(F)F)cc3)ccnc2c1O
- inhibition [1]: 97%

Structure (SMILES): CC(=O)Nc1ccc2c(-c3ccoc3)ccnc2c1O
- inhibition (SW-620 [6]): Active
- EC50 (SW-620 [7]): > 30000 nM
- inhibition [1]: 86%
- IC50 [8]: 1700 nM
- inhibition (SW-620 [9]): Active

Now from value to molecule, other results behind:

- inhibition [1]: 3%
Structure (SMILES): CC(=O)Nc1cccc(-c2ccnc3c(O)c(NC(C)=O)ccc23)c1

- inhibition [1]: 1%
Structure (SMILES): CC(=O)Nc1ccc2c(-c3ccc(F)cc3)ccnc2c1O

- inhibition [1]: 0%
Structure (SMILES): CC(=O)Nc1ccc2c(-c3cc4ccccc4s3)ccnc2c1O

- CL/F [10]: 137 mL/min/kg
- Drug metabolism [2]: Metabolite_Notdetected
- inhibition [11]: Active
- Stability [3]: Stable
- t1/2 [13]: 30.18 min
- half-life [14]: 350 min
- Vz (Mus musculus): 69.3 L/kg
- Cmax [16]: 1980 ng/mL
- Tmax [17]: 15 min
- Drug metabolism [5]: Metabolite_Detected
- inhibition [1]: 100%
- IC50 [8]: 1100 nM
- inhibition [19]: Active
- AUC(0-t) [20]: 5890 ng·h/mL
- solubility thermodynamic at 18 h [21]: 45 µg/mL (≈ 112 µM)
Structure (SMILES): O=C(CN1CCOCC1)Nc1ccc2c(-c3cc4ccccc4o3)ccnc2c1O
- fold change (FC) (SW-620 [12]): 3
- Activity (SW-620 [15]): Active
- EC50 (SW-620 [7]): 22000 nM
- growth inhibition (GI) (SW-620 [18]): Active

- CL/F [10]: 283 mL/min/kg
- Drug metabolism [2]: Metabolite_Notdetected
- Stability [3]: Stable
- t1/2 [13]: > 60 min
- half-life [14]: 266 min
- Vz (Mus musculus): 108.9 L/kg
- Cmax [16]: 707 ng/mL
- Tmax [17]: 15 min
- Drug metabolism [5]: Metabolite_Detected
- inhibition [1]: 100%
- IC50 [8]: 1000 nM
- AUC(0-t) [20]: 2840 ng·h/mL
- solubility thermodynamic at 18 h [21]: 28 µg/mL (≈ 88 µM)
Structure (SMILES): CC(=O)Nc1ccc2c(-c3cc4ccccc4o3)ccnc2c1O
- inhibition (SW-620 [6]): Active
- EC50 (SW-620 [7]): > 30000 nM
- inhibition (SW-620 [9]): Active
